Assay results as given in the RNAGym collection of RNA variant scans (doi:10.1126/science.aae0568).
Variants at the floor of the assay were thinned out.

B1: tRNA (parent)
chain: GUUCCGUUGGCGUAAUGGUAACGCGUCUCCCUCCUAAGGAGAAGACUGCGGGUUCGAGUCCCGUACGGAACG

Variants of: B1
Assay: yeast fitness relative to wild type (ratio to wild type); higher = fitter; tRNA-Arg(CCU), competitive growth, 37 C, YPD
Procedure, shortened: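 Changes in genotype frequencies gave Darwinian fitness relative to wild type. Frequencies were read by 100-nucleotide paired-end sequencing of gene amplicons before and after pooled Saccharomyces cerevisiae strains, carrying tRNA-Arg(CCU) gene variants at the native locus, were competed in YPD at 37°C for 24 hours in six replicates. A genotype was kept only with ≥ 100 starting reads, and estimates < 0.5 were set to 0.5.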

| Variant | yeast fitness |
| --- | --- |
| GUUCUGUUCGCGUAAUGGUAACGCGUCUCCCUCCUGAGGAGAAGACUGCGGGUUCGAGUCCCGUACGGAACG | 0.538 |
| GUUCCGUUGGCGUAAUGGUAACGCGUCUCCCUCCUAAGCAGAAGACUGCGGGUUCGAGUCCCGUAUGGAACG | 0.633 |
| GUUCCGUUGGGGUAAUGGUAACGCGUCUUCCUCUUAAGGAGAAGACUGCGGGUUCGAGUCCAGUAUGGAACG | 0.565 |
| GUUCCGUUGGCGUACAGGUAGCGCGACUCUCUCCUAAGGAGAAGACUGCGGGUUCGAGUCACGUACGGUACG | 0.575 |
| GUUCCGUUGGCGUAAUGGUUACGCGUCUACCUCCUAAGGAGAAGACUGCGGGUUCGAGUCCCGUACGGAACG | 0.797 |
| GUUCCGUUGGCGUAAUGGUAGCGCGUCUCCCUCCUAAGGAGAAGACUGCGGGUUCUACUCCCGUACGGAACG | 0.661 |
| GUUCUGGUAGCGUAAUGGUAACGCGUCUCCGUCCUGAGGAGAAGACUGCGGGUUCGAGUCCCGUACGGAACG | ≤ 0.5 |
| GUUCCGUUGGCGUAAUAGUAACGCGUCUCCAUUCUAAGGAGAAGACUGCGGGUUCGAGGCCCGUCCGGAACG | ≤ 0.5 |
| GUUCCGUUGGCGUAAUGGUAACGGGUCUCCCUCCUGAGGAGAAGACUGCGGGUUGGAGUCCCGUACGGAACG | ≤ 0.5 |
| GUUCCGUCGGCGUAAUGGUAACGCGUCUCCCUCCUAAGGAGAAGACAGCGGGUUCGAGUCCCGUACGGAACG | 0.937 |
| GUUCCGUUGGCGUAAAGGUAACGCGUCUCCCUCCUAAGGAGAAGACCGCGGGUUCGAGUCCCGUACGGAACG | 1.01 |
| GUUCCGUUAGCGUAAUGGUAACGCGUCUCCCUCCUAAGAAGAAGGCUGCAGGUUCGAGUCCCGUACGGAACG | ≤ 0.5 |
| GUUCCGUUGGCGUAAUGGUAAGGCGUUUCCCUCCUAAGGAGAAGACUGCGGGUUCGAGUCCAGUGCGGAACG | ≤ 0.5 |
| GUUCCGUUGGCGUAAUGGUAACGCCUCUCCCUCUUAAGGAGAAGACUGCGGGUUCGAGUCCCGUACGGAACG | 0.558 |
| GUUCCAUUGGCGUGAUGGUAACGCGUCUCCCUCCUAAGGAGAAGACUGCGGGUUCGAGUCCCGUAAGGAACG | ≤ 0.5 |
| GUUCCGUCGGCGUAAUGGUAACGGGUCUCCCUCCUAAGGAGAAGACUGCGGGUUCGGGUCCCGUACGGAACG | ≤ 0.5 |
| GUUCCGUUGGCGUAAUGGUAACGAGUCUCCCCCCUAAGGAGAAGACUGCGGGUUCGAGUCCUGUACGGAACG | ≤ 0.5 |
| GUUCCGUUGGCGUAAUCGUAACGCGUCUCCCUCCUAAGGAGACGACUGCGAGUUCGAGUCCCGUACGGAACG | ≤ 0.5 |
| GUUCCGUUGGCGUAAUGGUAACGCAUCUCCCUCCUAAGGAGAAGACUGCGGGUUCGACUCCCGUGCGGAACG | 1.04 |

| Variant | yeast fitness |
| --- | --- |
| GUCCCGUUGGCGUAAUGGUAACGCGUGACCCUCCUAAGGAGAAGACUGCGGGUUCGAGUCCCGUACGGAACG | ≤ 0.5 |
| GCUCCAUUGGCGUAAUGGUUACGCGUCUCUCUCCUUAGGAGAAGACUGAGGGUUCGAGUCCCGUACGGAACG | ≤ 0.5 |
| GUUCGGUUGGUGUAAUGGUAACGCGUCUCCUUCCUAAGGAGAAGACUGCGGGUUCGAGUCCCGUACGGAACG | 0.676 |
| GUUCCGUUGGUGUAAUGGAAACGCGUCUCCCUUCUAAGGACAAGCCUGCGGGUUCGAGUCCCGUACGGAACG | ≤ 0.5 |
| GUUCCGUUGCCGUAAUGGUAACGCGUCUCCCUCCUAAGGAGCAGACUGCGGGUUCGAGUCCCGUACGGAACG | 0.71 |
| GUUCCGUUGGCGUAAUGGUAACGCGUCUCCCUCCUAAGGAGAAGACUGCGGGUUCGAGUCGCGUAGGGAACG | 0.625 |
| GUUCCGUUGGCGUAAUGGCAACGCGUGUCCCUCCUAAGGAGAAGAUUGCGGGUUCGAGUCCCGUACGGAACG | 0.673 |
| GUCGCGUUGGCGUAAUGGUAACCCGUCUCCCUCCUAAGGAGAAGACUGCGGGUUCGAGUCCCGUACGGAACG | ≤ 0.5 |
| GAUCCGUUGGCGUAAUGGUAACGCGUCUACCUCCUAAGGAGAAGUCUGCGGGUUCGAGUCCCGUACGCAACG | ≤ 0.5 |
| GUUCCGUUGGCGUCAUGGUAACGCGUCUCCCUCCUAAGGCGAAGACCGCGGGUUCGCGUCCCGUACGGAACG | ≤ 0.5 |
| GUUCCGUUGGCGUAAUGGUAUCGCGUCUCCGUCCUAAGGUGAAGACUGCCGGUUCGAGUCACGUAUGGAACG | 0.513 |
| GUUCCGUUGGCGUAAUGGUAACGCCUCUACCUCCUAAGGAGAAGACUGCGGAUUCGAGUCCCGUGCGGAACG | ≤ 0.5 |
| GUUCCGUUGGCGUAAUGGUAUCGCGUCUCCCUCCUAAGGAGAAGACUGCGGGUUCGAGUCCUGUAGGGAACG | ≤ 0.5 |
| GUUCCGUUGGCGUAAUGGUAACGUGUGUCCCUCCUAAGGAGAAGACUGCGGGUUGGAGUCCCGUACGAAACG | 0.526 |
| GUUCCGUUGGCGUCAUGGUAACGCGUCUCCCUCCUAAGGAGAAGACUGAGGGUUCGAUUCCCGUACGGAACG | ≤ 0.5 |
| GUCCCGUUGGCAUAAUGGUAACGCGUCUCCCUCCUAAGGAGAAGACUGCAGGUUCGAGUCCCGUACGGAACG | 0.662 |
| GUUCCGUUGGCGUAAUGGUAACGCGUCUCCCUCCUACGGAGAAGACUGUGGGUUCGAGUCCCGUACGGAACG | 0.848 |
| GUUUCGUUGACGUAAUGGUAACGCGUCUCCCUCCUAAGGAGAAGACUGCGGGUUCGAGUCCCGUACGGAACG | 0.644 |
| GUUCCCUUGGCGUAGUGGUAAAGCGUCUGCCUCCUACGGAGAAGACUGCCGGUUCGAGUCCCGUAUGGAACG | ≤ 0.5 |
